ChEMBL document CHEMBL3046406, “Herbicidal potential of ophiobolins produced by Drechslera gigantea” (2006)
Active and inactive are the calls of the source. No cut-off for these calls is given here.

Each compound was assayed on Echinochloa crus-galli (assay: Herbicidal activity against Echinochloa crus-galli (barnyard grass) assessed as diameter of leaf necrosis at 250 ug/ml measured after 2 days post compound treatment by leaf puncture assay).
Type: functional
Procedure, shortened: (§1)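 Detached leaf segments (about 5 cm) from young greenhouse-grown plants, each with a superficial puncture lesion (0.5 mm) made by glass capillary. Compound dissolved in DMSO, diluted with distilled water (final DMSO 2%), 8 µL droplet applied. Segments held on moist filter paper at 25 °C under continuous fluorescent light (10000 lux). DMSO droplets as control. Necrosis scored visually on a 0–3 scale at day 2.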
`CC(C)=C[C@H]1C[C@H](C)[C@]2(CC[C@]3(C)C[C@@H]4C(C)=CC(=O)[C@H]4/C(C=O)=C\C[C@H]32)O1` [3-ANHYDRO-6-EPI-OPHIOBOLIN A] gave an Activity of 1 mm.

Each compound was assayed on Chenopodium album (assay: Herbicidal activity against Chenopodium album assessed as diameter of leaf necrosis at 250 ug/ml measured after 2 days post compound treatment by leaf puncture assay).
Type: functional
Procedure, shortened: as §1
For `CC(C)=C[C@H]1C[C@H](C)[C@]2(CC[C@]3(C)C[C@@H]4C(C)=CC(=O)[C@H]4/C(C=O)=C\C[C@H]32)O1` [3-ANHYDRO-6-EPI-OPHIOBOLIN A], the Activity was 1 mm.

Each compound was assayed on Convolvulus arvensis (assay: Herbicidal activity against Convolvulus arvensis assessed as diameter of leaf necrosis at 100 ug/ml measured after 2 days post compound treatment by leaf puncture assay).
Type: functional
Procedure, shortened: as §1
For `CC(C)=C[C@H]1C[C@H](C)[C@]2(CC[C@]3(C)C[C@@H]4C(C)=CC(=O)[C@H]4/C(C=O)=C\C[C@H]32)O1` [3-ANHYDRO-6-EPI-OPHIOBOLIN A], the Activity was “inactive”.

What follows are compounds tested on Sonchus oleraceus (assay: Herbicidal activity against Sonchus oleraceus assessed as diameter of leaf necrosis at 250 ug/ml measured after 2 days post-compound treatment by leaf puncture assay).
Type: functional
Procedure, shortened: as §1
In the case of `CC(C)=C[C@H]1C[C@H](C)[C@]2(CC[C@]3(C)C[C@@H]4C(C)=CC(=O)[C@H]4/C(C=O)=C\C[C@H]32)O1` [3-ANHYDRO-6-EPI-OPHIOBOLIN A], the Activity is reported as 1 mm.

These compounds were tested on Phalaris canariensis (assay: Herbicidal activity against Phalaris canariensis assessed as diameter of leaf necrosis at 250 ug/ml measured after 2 days post compound treatment by leaf puncture assay).
Type: functional
Procedure, shortened: as §1
`CC(C)=C[C@H]1C[C@H](C)[C@]2(CC[C@]3(C)C[C@@H]4C(C)=CC(=O)[C@H]4/C(C=O)=C\C[C@H]32)O1` [3-ANHYDRO-6-EPI-OPHIOBOLIN A] was tested, and the Activity was 1 mm.

The compounds below were run on Convolvulus arvensis (assay: Herbicidal activity against Convolvulus arvensis assessed as diameter of leaf necrosis at 50 ug/ml measured after 2 days post compound treatment by leaf puncture assay).
Type: functional
Procedure, shortened: as §1
With `CC(C)=C[C@H]1C[C@H](C)[C@]2(CC[C@]3(C)C[C@@H]4C(C)=CC(=O)[C@H]4/C(C=O)=C\C[C@H]32)O1` [3-ANHYDRO-6-EPI-OPHIOBOLIN A] the Activity was “inactive”.

The compounds below were run on Oloptum miliaceum (assay: Herbicidal activity against Piptatherum miliaceum assessed as diameter of leaf necrosis at 250 ug/ml measured after 2 days post compound treatment by leaf puncture assay).
Type: functional
Procedure, shortened: as §1
`CC(C)=C[C@H]1C[C@H](C)[C@]2(CC[C@]3(C)C[C@@H]4C(C)=CC(=O)[C@H]4/C(C=O)=C\C[C@H]32)O1` [3-ANHYDRO-6-EPI-OPHIOBOLIN A] was tested, and the Activity was 1 mm.

These compounds were tested on Chenopodium album (assay: Herbicidal activity against Chenopodium album assessed as diameter of leaf necrosis at 100 ug/ml measured after 2 days post compound treatment by leaf puncture assay).
Type: functional
Procedure, shortened: as §1
`CC(C)=C[C@H]1C[C@H](C)[C@]2(CC[C@]3(C)C[C@@H]4C(C)=CC(=O)[C@H]4/C(C=O)=C\C[C@H]32)O1` [3-ANHYDRO-6-EPI-OPHIOBOLIN A] gave an Activity of 1 mm.

The compounds below were run on Amaranthus retroflexus (assay: Herbicidal activity against Amaranthus retroflexus assessed as diameter of leaf necrosis at 250 ug/ml measured after 2 days post compound treatment by leaf puncture assay).
Type: functional
Procedure, shortened: as §1
`CC(C)=C[C@H]1C[C@H](C)[C@]2(CC[C@]3(C)C[C@@H]4C(C)=CC(=O)[C@H]4/C(C=O)=C\C[C@H]32)O1` [3-ANHYDRO-6-EPI-OPHIOBOLIN A] was tested, and the Activity was “inactive”.

These compounds were tested on Sonchus oleraceus (assay: Herbicidal activity against Sonchus oleraceus assessed as diameter of leaf necrosis at 100 ug/ml measured after 2 days post-compound treatment by leaf puncture assay).
Type: functional
Procedure, shortened: as §1
In the case of `CC(C)=C[C@H]1C[C@H](C)[C@]2(CC[C@]3(C)C[C@@H]4C(C)=CC(=O)[C@H]4/C(C=O)=C\C[C@H]32)O1` [3-ANHYDRO-6-EPI-OPHIOBOLIN A], the Activity is reported as 1 mm.

The compounds below were run on Echinochloa crus-galli (assay: Herbicidal activity against Echinochloa crus-galli (barnyard grass) assessed as diameter of leaf necrosis at 50 ug/ml measured after 2 days post compound treatment by leaf puncture assay).
Type: functional
Procedure, shortened: as §1
In the case of `CC(C)=C[C@H]1C[C@H](C)[C@]2(CC[C@]3(C)C[C@@H]4C(C)=CC(=O)[C@H]4/C(C=O)=C\C[C@H]32)O1` [3-ANHYDRO-6-EPI-OPHIOBOLIN A], the Activity is reported as 1 mm.

These compounds were tested on Cynodon dactylon (assay: Herbicidal activity against Cynodon dactylon assessed as diameter of leaf necrosis at 250 ug/ml measured after 2 days post compound treatment by leaf puncture assay).
Type: functional
Procedure, shortened: as §1
`CC(C)=C[C@H]1C[C@H](C)[C@]2(CC[C@]3(C)C[C@@H]4C(C)=CC(=O)[C@H]4/C(C=O)=C\C[C@H]32)O1` [3-ANHYDRO-6-EPI-OPHIOBOLIN A] was tested, and the Activity was “inactive”.

These compounds were tested on Diplotaxis erucoides (assay: Herbicidal activity against Diplotaxis erucoides assessed as diameter of leaf necrosis at 50 ug/ml measured after 2 days post compound treatment by leaf puncture assay).
Type: functional
Procedure, shortened: as §1
Work on `CC(C)=C[C@H]1C[C@H](C)[C@]2(CC[C@]3(C)C[C@@H]4C(C)=CC(=O)[C@H]4/C(C=O)=C\C[C@H]32)O1` [3-ANHYDRO-6-EPI-OPHIOBOLIN A] yielded an Activity of 2 mm.

The compounds below were run on Setaria viridis (assay: Herbicidal activity against Setaria viridis assessed as diameter of leaf necrosis at 100 ug/ml measured after 2 days post compound treatment by leaf puncture assay).
Type: functional
Procedure, shortened: as §1
With `CC(C)=C[C@H]1C[C@H](C)[C@]2(CC[C@]3(C)C[C@@H]4C(C)=CC(=O)[C@H]4/C(C=O)=C\C[C@H]32)O1` [3-ANHYDRO-6-EPI-OPHIOBOLIN A] the Activity was 2 mm.

Each compound was assayed on Bromus sterilis (assay: Herbicidal activity against Bromus sterilis assessed as diameter of leaf necrosis at 250 ug/ml measured after 2 days post compound treatment by leaf puncture assay).
Type: functional
Procedure, shortened: as §1
With `CC(C)=C[C@H]1C[C@H](C)[C@]2(CC[C@]3(C)C[C@@H]4C(C)=CC(=O)[C@H]4/C(C=O)=C\C[C@H]32)O1` [3-ANHYDRO-6-EPI-OPHIOBOLIN A] the Activity was 1 mm.

The compounds below were run on Phalaris canariensis (assay: Herbicidal activity against Phalaris canariensis assessed as diameter of leaf necrosis at 50 ug/ml measured after 2 days post compound treatment by leaf puncture assay).
Type: functional
Procedure, shortened: as §1
`CC(C)=C[C@H]1C[C@H](C)[C@]2(CC[C@]3(C)C[C@@H]4C(C)=CC(=O)[C@H]4/C(C=O)=C\C[C@H]32)O1` [3-ANHYDRO-6-EPI-OPHIOBOLIN A] gave an Activity of 1 mm.

The compounds below were run on Cynodon dactylon (assay: Herbicidal activity against Cynodon dactylon assessed as diameter of leaf necrosis at 100 ug/ml measured after 2 days post compound treatment by leaf puncture assay).
Type: functional
Procedure, shortened: as §1
`CC(C)=C[C@H]1C[C@H](C)[C@]2(CC[C@]3(C)C[C@@H]4C(C)=CC(=O)[C@H]4/C(C=O)=C\C[C@H]32)O1` [3-ANHYDRO-6-EPI-OPHIOBOLIN A] was tested, and the Activity was “inactive”.

These compounds were tested on Digitaria sanguinalis (assay: Herbicidal activity against Digitaria sanguinalis (hairy crabgrass) assessed as diameter of leaf necrosis at 100 ug/ml measured after 2 days post compound treatment by leaf puncture assay).
Type: functional
Procedure, shortened: as §1
`CC(C)=C[C@H]1C[C@H](C)[C@]2(CC[C@]3(C)C[C@@H]4C(C)=CC(=O)[C@H]4/C(C=O)=C\C[C@H]32)O1` [3-ANHYDRO-6-EPI-OPHIOBOLIN A] gave an Activity of 1 mm.

The compounds below were run on Amaranthus retroflexus (assay: Herbicidal activity against Amaranthus retroflexus assessed as diameter of leaf necrosis at 100 ug/ml measured after 2 days post compound treatment by leaf puncture assay).
Type: functional
Procedure, shortened: as §1
With `CC(C)=C[C@H]1C[C@H](C)[C@]2(CC[C@]3(C)C[C@@H]4C(C)=CC(=O)[C@H]4/C(C=O)=C\C[C@H]32)O1` [3-ANHYDRO-6-EPI-OPHIOBOLIN A] the Activity was “inactive”.
